Bioassay records deposited in PubChem by several laboratories.
SUMO1-SIM PPI: modulators of SUMO1 protein-protein interactions, primary screen, biochemical, uHTS. SUMO1 binding to a labelled peptide, TR-FRET, 1 h. inhibition, % at 20 µM. hit rate 0.33% among 360,000; in the data active means inhibition above about 37%
Scp1 inh: Scp-1 phosphatase inhibitors, primary screen, biochemical, colorimetric, uHTS | inhibition, % at 20 µM | Recombinant Scp1, phosphopeptide, malachite green phosphate absorbance | Carboxy-terminal domain RNA polymerase II polypeptide A small phosphatase 1 (Homo … | hit rate 0.88% among 340,000;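 active means inhibition above about 50% at 20 µM, limit read from the data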;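 further: plate controls were DMSO wells with enzyme for no effect and wells lacking enzyme for full effect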
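Test system – truncated SCP-1 phosphatase (76-261aa) · Reagent – Phosphorylated 17-residue peptide substrate · Incubation – 45 min room-temperature reaction, 5 min colour, 30 min stabiliser · Detection – colorimetric phosphate reagent with accelerator and stabiliser, absorbance at 630 nm · Measure – % inhibition at 20 µM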
GRK2 aptamer HTS: compounds blocking aptamer binding on GRK2 – biochemical, human GRK2, bead flow cytometry, HTS, primary screen | Beta-adrenergic receptor kinase 1 (Homo sapiens), P25098 | FAM-aptamer displacement from GRK2 | inhibition of aptamer binding, % at 10 µM | hit rate 0.59% among 330,000 | AID 488847, 2010;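 active means inhibition of aptamer binding above 40%, roughly 3 SD of noise, on plates passing a quality check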;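 further: median bead fluorescence of bound FAM aptamer so fluorescent compounds give negative values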
LMPTP block: LMPTP phosphatase inhibitors, primary screen, biochemical, fluorescence intensity, uHTS. Low molecular weight phosphotyrosine protein phosphatase (Homo sapiens), P24666. recombinant LMPTP-A, OMFP fluorogenic substrate. inhibition, % at 20 µM. hit rate 0.22% among 360,000;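 active means compounds that cut the enzyme signal by at least half of the control window in the single-dose screen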;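 further: plate controls were DMSO wells with enzyme plus substrate for no effect and substrate without enzyme for full effect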
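Assay system: LMPTP-A, protein tyrosine phosphatase of low molecular weight / Medium: pH 6.0 Bis-Tris buffer with DTT and Triton X-100 / Schedule: 50 min enzyme reaction at room temperature, protected from light / Measured by: endpoint fluorescence intensity from OMFP dephosphorylation / Read-out basis: % inhibition relative to no-enzyme and uninhibited control wells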
DNMT1 inh: human DNMT1 methyltransferase inhibitors, primary screen, biochemical, molecular beacon, fluorescence, HinP1I cleavage, uHTS | hit rate 0.83% among 360,000 | AID 588458, 2011 | DNA (cytosine-5)-methyltransferase 1 (Homo sapiens), P26358 | inhibition (reported as % activation of signal), % at 10 µM; in the data active means inhibition above about 50%
Target sequence (P26358 504-1616 limits assumed): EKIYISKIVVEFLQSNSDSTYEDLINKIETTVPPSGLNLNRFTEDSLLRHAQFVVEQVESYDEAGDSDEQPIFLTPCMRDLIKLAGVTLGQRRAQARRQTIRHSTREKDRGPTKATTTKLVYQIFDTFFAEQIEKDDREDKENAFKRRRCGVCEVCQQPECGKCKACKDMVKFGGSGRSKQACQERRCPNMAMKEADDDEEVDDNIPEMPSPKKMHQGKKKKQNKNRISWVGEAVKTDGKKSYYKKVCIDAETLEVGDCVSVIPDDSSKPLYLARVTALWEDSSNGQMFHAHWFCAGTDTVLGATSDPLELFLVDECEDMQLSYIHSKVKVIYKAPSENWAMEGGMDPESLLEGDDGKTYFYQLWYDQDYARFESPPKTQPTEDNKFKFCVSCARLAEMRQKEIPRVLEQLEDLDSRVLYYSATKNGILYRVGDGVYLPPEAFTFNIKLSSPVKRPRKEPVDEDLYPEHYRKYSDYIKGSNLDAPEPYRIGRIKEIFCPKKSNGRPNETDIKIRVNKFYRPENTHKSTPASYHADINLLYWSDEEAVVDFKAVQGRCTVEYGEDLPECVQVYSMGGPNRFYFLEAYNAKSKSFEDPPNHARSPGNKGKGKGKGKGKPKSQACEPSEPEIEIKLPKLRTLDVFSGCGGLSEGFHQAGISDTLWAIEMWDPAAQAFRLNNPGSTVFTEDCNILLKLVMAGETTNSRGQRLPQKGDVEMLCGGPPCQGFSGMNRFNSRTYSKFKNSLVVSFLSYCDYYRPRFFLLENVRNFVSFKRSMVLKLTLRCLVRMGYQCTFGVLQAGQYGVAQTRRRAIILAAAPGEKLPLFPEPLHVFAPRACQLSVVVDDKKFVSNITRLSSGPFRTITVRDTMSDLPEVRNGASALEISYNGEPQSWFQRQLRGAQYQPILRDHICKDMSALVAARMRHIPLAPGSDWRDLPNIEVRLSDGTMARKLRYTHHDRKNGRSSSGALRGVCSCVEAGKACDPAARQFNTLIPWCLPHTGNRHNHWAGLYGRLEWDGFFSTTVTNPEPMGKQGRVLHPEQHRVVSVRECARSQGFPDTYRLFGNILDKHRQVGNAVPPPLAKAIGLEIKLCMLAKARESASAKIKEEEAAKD
STEP inh: STEP phosphatase inhibitors, primary screen, biochemical, fluorescence intensity, uHTS; Tyrosine-protein phosphatase non-receptor type 5 (Homo sapiens), P54829; recombinant STEP, OMFP fluorogenic substrate; inhibition, % at 20 µM; hit rate 0.25% among 360,000; AID 588621, 2011;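 active means inhibition at 20 µM, scaled per plate between control wells, above about 37%, limit read from the data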;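 further: 0% = DMSO with enzyme and substrate and 100% = substrate only without enzyme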
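System: isolated STEP enzyme; schedule: 20 min enzyme reaction at room temperature, protected from light; medium: Bis-Tris buffer pH 6.0, 2.5 mM DTT, 0.005% Tween 20; signal: fluorescence, 480/540 nm; dosing: single compound dose of 20 µM, 1% DMSO final; also added: OMFP substrate, 25 µM final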
Scp-1 conf: Scp-1 phosphatase inhibitors, retest, confirmation, biochemical, colorimetric, single concentration | shares compounds with Scp1 inh | recombinant SCP-1 catalytic domain, phosphate release, malachite green absorbance | inhibition, % at 20 µM | hit rate 61% among 2,500 | AID 540281, 2011;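 further: plate controls were DMSO with enzyme for no effect and buffer wells lacking enzyme for full effect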
Scp-1 MG ctr: colorimetric readout interference by compounds, confirmation, artefact control for Scp-1 inhibitor project, biochemical, single concentration | shares compounds with Scp1 inh | Colorimetric interference counterscreen, malachite green absorbance 630 nm | apparent inhibition (interference), % at 20 µM | 2,500 tested, under 10 active;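 further: compounds added after enzyme reaction finished so only phosphate colour detection is probed; plate controls were DMSO wells with completed Scp-1 reaction for no effect and substrate wells lacking enzyme for full effect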
Scp1 DSF: Scp-1 binding by thermal shift, confirmation, orthogonal assay for Scp-1 inhibitor project, biophysical, differential scanning fluorimetry; shares compounds with Scp1 inh; Recombinant SCP1, Sypro Orange thermal shift Tm; thermal shift relative to vanadate control, % at 40 µM; hit rate 25% among 1,500;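 active means substances whose mean melting-temperature shift, as a percentage of the reference inhibitor's shift, reaches about 5.3%, limit read from the data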;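 further: 0% = Tm of DMSO wells and 100% = Tm with sodium orthovanadate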
* = called active by the depositor; . = not tested or not shown. A selection: hits, their analogues and other compounds. The true share with any hit is near 2.1%.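 How the source made its calls, unless noted: active means inhibition of at least 30% at 20 µM; inactive means the rest.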

SMILES	SUMO1-SIM PPI	Scp1 inh	GRK2 aptamer HTS	LMPTP block	DNMT1 inh	STEP inh	Scp-1 conf	Scp-1 MG ctr	Scp1 DSF
CCOc1ccc(/C=N/NC(=O)c2nnn(-c3nonc3N)c2COc2ccc(F)cc2)cc1	-1	-4	5	43	11	-1	.	.	.
COc1ccc(OC)c(/C=N/N(CCC#N)C2=NS(=O)(=O)c3ccccc32)c1	2	76*	0	0	-4	-2	-15	-16	.
CCCNC(=O)C1(CC2CC(c3ccccc3)=NO2)CCN(C(=O)Cc2ccc(F)cc2)CC1 (stereo not drawn)	3	-9	2	-1	0	2	.	.	.
CCOc1cc(/C=C/c2cccc[n+]2C)ccc1O	-32	72*	1	-2	0	0	-12	-14	.
Fc1cccc2sc(Nc3nc4cc5c(cc4s3)OCO5)nc12	-4	0	1	2	-25	-1	.	.	.
CC(=O)Nc1sc(N/N=C\c2cccc(Cl)c2)nc1-c1cccs1	-4	1	0	0	-20	-5	.	.	.
CS(=O)(=O)Nc1ccc(-c2ccc(/C=C3\SC(N)=NC3=O)o2)cc1	-18	-5	3	0	-2	-2	.	.	.
CCOC(=O)Cc1csc(NC(=O)Cc2ccc(Br)cc2)n1	-2	54*	0	0	-2	-1	-23	-19	.
O=C(CSc1nnc(-c2ccncc2)n1-c1ccccc1)N1CCN(c2ccc(Cl)cc2)CC1	1	98*	1	-2	0	-1	5	-11	.
Cc1csc(-c2nc3ccccc3n2C(C(=O)NC(C)(C)C)c2ccccc2)c1 (stereo not drawn)	-3	.	.	1	.	.	.	.	.
O=C1CCCN1CCCNC(=S)Nc1ccccc1	0	-7	0	0	3	5	-4	-9	.
COc1cc(/C=N/N=C2/NC(=O)C(CC(=O)O)S2)ccc1OCc1ccc(Cl)cc1 (stereo not drawn)	-3	59*	1	-1	-2	-1	70*	-5	-8
Cc1cc(CSc2ccccc2)ccc1NC(=O)c1cccc([N+](=O)[O-])c1	-1	54*	6	-1	9	-2	-12	-16	.
O=C(O)CCNc1ccc(Cl)cc1	1	52*	18	1	19	1	43*	-14	-21
Cc1ccccc1NCC(=O)N=Nc1c(O)[nH]c2ccc([N+](=O)[O-])cc12	-14	1	1	0	-6	4	.	.	.
O=C(CNC(=O)Cc1ccc(Cl)cc1)NCC(=O)N1CCCCC1	4	65*	0	1	0	-1	-10	-14	.
O=C(O)CNC(=O)CC1S/C(=N/N=C2/NC(=O)CS2)NC1=O (stereo not drawn)	14	72*	0	0	2	1	69*	-2	-13
CCOc1ccc2nc(NC3=NC(C)(C)C=C(C)N3)nc(C)c2c1	-10	-1	0	8	-3	3	.	.	.
O=C(NN=C1CCCC1)c1cc(O)cc(O)c1	38	52*	6	7	8	12	53*	-1	-8
COCC(C)n1c(C)cc(C(=O)COC(=O)c2c(NC(C)=O)sc(C)c2C)c1C (stereo not drawn)	7	80*	0	33	29	35	42*	-4	-9
C[C@H](CO)N1C[C@H](C)[C@@H](CN(C)Cc2ccc3c(c2)OCO3)Oc2c(NS(=O)(=O)c3cn(C)cn3)cccc2C1=O	6	37	2	-1	1	-4	.	.	.
Cn1cc(S(=O)(=O)NCc2ccc(Cl)cc2)c(=O)n(C)c1=O	-2	-6	4	-1	4	16	.	.	.
COc1ccc(C)cc1NC(=O)c1ccc2c(=O)n3c(nc2c1)CCCCC3	-1	56*	1	1	-1	0	3	-1	.
CC#CC#Cc1cccc(=O)o1	-15	54*	17	8	56*	17	42*	-2	-8
Cc1cccc(NC(=O)CSc2nc3[nH]c(=O)cc(O)c3s2)c1	7	61*	4	1	31	3	37*	-12	14*
SMILES	SUMO1-SIM PPI	Scp1 inh	GRK2 aptamer HTS	LMPTP block	DNMT1 inh	STEP inh	Scp-1 conf	Scp-1 MG ctr	Scp1 DSF
CC(C)c1ccc(-c2c(C#N)c(N)nc3c2CCCCC3)cc1	1	100*	3	0	3	4	-5	-10	.
COc1ccc(C(=O)c2no[n+]([O-])c2C(=O)c2ccc(OC)cc2)cc1	18	-11	0	1	9	6	.	.	.
O=C(CCNC(=O)c1ccccc1Cl)Nc1nc(-c2ccccc2Cl)cs1	1	-6	0	1	-9	-1	.	.	.
O=C1c2ccccc2C(=O)N1Nc1ccc([N+](=O)[O-])cc1[N+](=O)[O-]	2	52*	0	9	3	18	46*	-4	-15
Cc1ccc(S(=O)(=O)N[C@H](C(=O)OCC(=O)NC(=O)NCc2ccco2)C(C)C)cc1	1	62*	12	-1	10	-1	26	-22	.
N#C/C(=C\c1ccc(OC(=O)c2cccs2)cc1)c1nc2ccccc2[nH]1	-8	52*	0	3	-4	0	83*	-1	3
COc1ccccc1-c1ccc(/C=C2/C=C(C)OC2=O)o1	-5	-12	0	2	-2	0	.	.	.
C#CCOCCOCCOCCNc1nc(N2CCN(C(=O)CCCCCCCCCCNC(=O)[C@H]([C@@H](C)CC)n3cc(CCCCN=C(N)N)nn3)CC2)nc(N2CCN(C(=O)CCCCCCCCCCNC(=O)[C@H]([C@@H](C)CC)n3cc(CCCCN=C(N)N)nn3)CC2)n1	.	.	0	.	.	.	.	.	.
Cc1nc(CNC(=O)c2ccccc2OC2CCN(S(C)(=O)=O)CC2)cs1	1	61*	0	-1	1	-2	-29	-21	.
